Active and inactive are the calls of the source. The calls are words filed in the database; no cut-off is given here.
Tests used:
[1] = Cmax in po dosed monkey; format: ADME, organism-based, Macaca mulatta; design: route oral; conditions: rhesus monkey, in vivo
[2] = Ratio of AUC in ICR mouse brain to AUC in ICR mouse plasma at 10 mg/kg, po measured at 6 hrs; format: ADME, organism-based; conditions: read-out: Ratio AUC
Method in brief: (§1)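 ICR mice (n=3) given a single oral dose of 10 mg/kg. Brain and plasma were sampled over nine hours, at 0.333, 1, 3, 6 and 9 h. Kp was calculated as AUC_brain/AUC_plasma.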

[3] = AUClast in mouse at 3 mg/kg, iv; format: ADME, organism-based; design: dose 3 mg/kg, time 0 - last, route intravenous; conditions: in vivo
Method in brief: (§2)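 Mice received a single dose of 3 mg/kg i.v. or 3, 10 or 30 mg/kg orally. Plasma concentration-time profiles were analysed for AUC from zero to infinity and to the last measured time (hr*ng/mL), Cmax (ng/mL, C0 after i.v.), Tmax and terminal half-life (hr), and oral bioavailability (%).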

[4] = AUC (infinity) in mouse at 3 mg/kg, po; format: ADME, organism-based; design: dose 3 mg/kg, time infinity, route oral; conditions: in vivo; method in brief: as §2
[5] = Oral bioavailability in mouse at 30 mg/kg; format: ADME, organism-based; conditions: in vivo; method in brief: as §2
Mus musculus [6] = assay: Antiamyloidogenic activity in po dosed double APP/PS1 transgenic Alzheimer's disease mouse model assessed as decrease in amyloid beta (1 to 40) levels in brain administered as qd for 8 weeks by sandwich ELISA; format: functional, organism-based
Method in brief: (§3)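 APP/PS1 mice, 29 weeks old, were dosed orally once daily for eight weeks at 30 or 100 mg/kg, with a vehicle group. Brain tissue was homogenized and amyloid fibrils were solubilized to monomers. Aβ1-40 and Aβ1-42 were then quantified by immunoassay with antibodies specific to monomeric Aβ.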

[7] = molecular target: Amyloid-beta precursor protein (Homo sapiens) (UniProt P05067); assay: Induction of HFIP-pretreated amyloid beta (1 to 42) (unknown origin) disaggregation after 1 hr by transmission electron microscopic method
Canis familiaris = assay: Volume of distribution at steady state in po dosed dog; format: ADME, organism-based, Canis lupus familiaris; conditions: in vivo
[8] = Initial concentration in mouse at 3 mg/kg, iv; format: ADME, organism-based; conditions: in vivo; method in brief: as §2
[9] = Half-life in po dosed monkey; conditions: rhesus monkey, in vivo
HT-22 [10] = assay: Cytotoxicity against mouse HT22 cells assessed as effect on cell viability at 1.25 to 10 uM after 18 hrs by MTT assay; format: cell-based; conditions: ht-22, 18 h
Method in brief: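 Mouse HT22 cells were treated with compound alone at the stated concentrations, without Aβ aggregates. Viability was read by MTT.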

[11] = AUC (infinity) in mouse at 30 mg/kg, po; format: ADME, organism-based; design: dose 30 mg/kg, time infinity, route oral; conditions: in vivo; method in brief: as §2
[12] = Oral bioavailability in monkey; format: ADME, organism-based, Macaca mulatta; conditions: rhesus monkey, in vivo
Cytochrome P450 3A4 = Cytochrome P450 3A4 (Homo sapiens, UniProt P08684); assay: Inhibition of CYP3A4 in human liver microsomes preincubated for 5 mins followed by addition of NADPH generating system measured after 20 mins by LC-MS/MS analysis; format: ADME
Method in brief: (§4)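 Inhibition of each CYP isozyme (1A2, 2A6, 2C8, 2C9, 2C19, 2D6, 3A4) was measured in human liver microsomes. IC50 values were reported in μM.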

[13] = molecular target: Amyloid-beta precursor protein (Homo sapiens) (UniProt P05067); assay: Induction of HFIP-pretreated amyloid beta (1 to 42) (unknown origin) disaggregation at 3.1 to 50 uM after 1 hr by Thioflavin-T fluorescence assay relative to control
[14] = Terminal half life in mouse at 3 mg/kg, iv; format: ADME, organism-based; conditions: in vivo, read-out: beta t1/2 (converted)
Method in brief: (§5)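 Mouse pharmacokinetics: single i.v. dose of 3 mg/kg, or oral doses of 3, 10 and 30 mg/kg. Plasma concentration–time curves gave T1/2 (terminal, hr), Tmax (hr), Cmax, AUC and bioavailability (%).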

[15] = Ratio of AUC in ICR mouse brain to AUC in ICR mouse plasma at 10 mg/kg, po measured at 0.333 hrs; format: ADME, organism-based; conditions: read-out: Ratio AUC; method in brief: as §1
[16] = Tmax in mouse at 3 mg/kg, po; format: ADME, organism-based; conditions: in vivo; method in brief: as §5
Mus musculus [17] = assay: Reversal of cognitive deficit in amyloid beta (1 to 42)-treated Alzheimer's disease ICR mouse model assessed as increase in spatial memory function by measuring spontaneous alternation at 1 mg/kg, po administered for 3 consecutive days by Y maze test relative to control; format: functional
Method in brief: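 Acute AD model: preformed Aβ aggregates injected directly into the brains of normal mice to induce acute neurotoxicity. Compound given orally for three consecutive days, then the Y-maze was run. Read-out is percentage of spontaneous alternation, compared against normal and vehicle-treated mice.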

[18] = Oral bioavailability in rat; format: ADME, organism-based; conditions: in vivo
[19] = Clearance in iv dosed rat; format: ADME, organism-based; conditions: in vivo
[20] = AUC in po dosed rat; format: ADME, organism-based; conditions: in vivo
[21] = Tmax in mouse at 10 mg/kg, po; format: ADME, organism-based; conditions: in vivo; method in brief: as §5
[22] = Cmax in po dosed ICR mouse; format: ADME, organism-based; design: route oral; conditions: in vivo
HT-22 [23] = assay: Neuroprotective activity against amyloid beta-induced toxicity in mouse HT22 cells assessed as increase in cell viability preincubated for 1 hr followed by amyloid beta challenge measured after 18 hrs by MTT assay; format: functional, cell-based
Method in brief: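 Mouse hippocampal HT22 cells were treated with compound at several concentrations and then exposed to preformed Aβ aggregates made from 25 μM monomeric Aβ. Viability was read by MTT and scaled between untreated cells and Aβ-only cells. Mean±SD of three independent experiments; one-way ANOVA with Dunnett test.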

Mus musculus [24] = assay: Toxicity in double APP/PS1 transgenic Alzheimer's disease mouse model at 30 to 100 mg/kg, po qd administered for 8 weeks; format: organism-based; conditions: in vivo, 1344 h
Method in brief: (§6)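 APP/PS1 double transgenic mice, 29 weeks old, dosed orally once daily at 30 or 100 mg/kg for eight weeks. Y-maze spontaneous alternation (%) was then measured against vehicle-treated mice, and mice were watched for apparent toxicity.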

[25] = Cmax in po dosed rat; format: ADME, organism-based; design: route oral; conditions: in vivo
Rhesus monkey = assay: Volume of distribution at steady state in po dosed monkey; format: ADME, organism-based, Macaca mulatta; conditions: in vivo
Mus musculus [26] = assay: Reversal of cognitive deficit in double APP/PS1 transgenic Alzheimer's disease mouse model assessed as increase in spatial memory function by measuring spontaneous alternation at 30 mg/kg, po qd administered for 8 weeks by Y maze test (reference value: 52.64 +/- 4.15%); format: functional; method in brief: as §6
Mus musculus [27] = assay: Antiamyloidogenic activity in po dosed double APP/PS1 transgenic Alzheimer's disease mouse model assessed as decrease in amyloid beta (1 to 42) levels in brain administered as qd for 8 weeks by sandwich ELISA; format: functional, organism-based; method in brief: as §3
[28] = Oral bioavailability in mouse at 3 mg/kg; format: ADME, organism-based; conditions: in vivo; method in brief: as §2
[29] = AUC (infinity) in mouse at 10 mg/kg, po; format: ADME, organism-based; design: dose 10 mg/kg, time infinity, route oral; conditions: in vivo; method in brief: as §2
[30] = Half life in po dosed dog; format: ADME, organism-based, Canis lupus familiaris; conditions: in vivo
Cytochrome P450 2C9 = Cytochrome P450 2C9 (Homo sapiens, UniProt P11712); assay: Inhibition of CYP2C9 in human liver microsomes preincubated for 5 mins followed by addition of NADPH generating system measured after 20 mins by LC-MS/MS analysis; format: ADME; method in brief: as §4
Cytochrome P450 2D6 = Cytochrome P450 2D6 (Homo sapiens, UniProt P10635); assay: Inhibition of CYP2D6 in human liver microsomes preincubated for 5 mins followed by addition of NADPH generating system measured after 20 mins by LC-MS/MS analysis; format: ADME; method in brief: as §4
Cytochrome P450 2C19 = Cytochrome P450 2C19 (Homo sapiens, UniProt P33261); assay: Inhibition of CYP2C19 in human liver microsomes preincubated for 5 mins followed by addition of NADPH generating system measured after 20 mins by LC-MS/MS analysis; format: ADME; method in brief: as §4
Cytochrome P450 2C19, sequence (P33261 whole entry): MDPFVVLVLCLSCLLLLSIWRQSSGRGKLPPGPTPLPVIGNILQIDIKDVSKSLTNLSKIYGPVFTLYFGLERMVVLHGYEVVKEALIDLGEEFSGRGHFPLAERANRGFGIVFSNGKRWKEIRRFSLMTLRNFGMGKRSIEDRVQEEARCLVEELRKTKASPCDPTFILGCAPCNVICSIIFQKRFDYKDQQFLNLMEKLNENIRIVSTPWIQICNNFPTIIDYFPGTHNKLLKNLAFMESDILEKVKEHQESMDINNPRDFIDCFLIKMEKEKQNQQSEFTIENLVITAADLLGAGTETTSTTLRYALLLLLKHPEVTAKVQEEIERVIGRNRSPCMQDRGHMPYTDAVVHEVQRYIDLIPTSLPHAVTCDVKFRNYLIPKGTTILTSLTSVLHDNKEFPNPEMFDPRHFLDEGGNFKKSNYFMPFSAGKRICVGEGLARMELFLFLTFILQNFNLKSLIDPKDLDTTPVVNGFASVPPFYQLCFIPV

Amyloid-beta precursor protein (Homo sapiens), sequence (P05067 whole entry): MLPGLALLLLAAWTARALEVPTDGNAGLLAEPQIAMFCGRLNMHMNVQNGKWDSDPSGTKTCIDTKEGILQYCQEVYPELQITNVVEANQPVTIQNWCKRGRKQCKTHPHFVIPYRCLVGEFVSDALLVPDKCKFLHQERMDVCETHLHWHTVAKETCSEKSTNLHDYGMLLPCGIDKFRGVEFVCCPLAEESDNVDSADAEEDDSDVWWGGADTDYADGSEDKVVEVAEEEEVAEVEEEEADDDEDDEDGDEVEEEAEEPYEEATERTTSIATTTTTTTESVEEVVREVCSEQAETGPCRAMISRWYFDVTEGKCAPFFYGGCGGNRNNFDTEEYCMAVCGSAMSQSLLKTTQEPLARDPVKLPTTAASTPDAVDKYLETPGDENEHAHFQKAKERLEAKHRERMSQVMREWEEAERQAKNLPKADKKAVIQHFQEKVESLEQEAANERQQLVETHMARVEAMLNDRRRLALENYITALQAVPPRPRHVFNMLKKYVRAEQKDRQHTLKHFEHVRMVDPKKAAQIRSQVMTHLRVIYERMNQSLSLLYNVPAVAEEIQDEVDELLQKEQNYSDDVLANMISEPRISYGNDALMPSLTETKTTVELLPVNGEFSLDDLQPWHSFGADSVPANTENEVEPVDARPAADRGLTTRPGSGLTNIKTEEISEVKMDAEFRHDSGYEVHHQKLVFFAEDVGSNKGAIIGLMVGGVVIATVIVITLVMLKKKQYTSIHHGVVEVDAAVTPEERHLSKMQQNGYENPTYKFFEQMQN
Cytochrome P450 3A4, sequence (P08684 whole entry): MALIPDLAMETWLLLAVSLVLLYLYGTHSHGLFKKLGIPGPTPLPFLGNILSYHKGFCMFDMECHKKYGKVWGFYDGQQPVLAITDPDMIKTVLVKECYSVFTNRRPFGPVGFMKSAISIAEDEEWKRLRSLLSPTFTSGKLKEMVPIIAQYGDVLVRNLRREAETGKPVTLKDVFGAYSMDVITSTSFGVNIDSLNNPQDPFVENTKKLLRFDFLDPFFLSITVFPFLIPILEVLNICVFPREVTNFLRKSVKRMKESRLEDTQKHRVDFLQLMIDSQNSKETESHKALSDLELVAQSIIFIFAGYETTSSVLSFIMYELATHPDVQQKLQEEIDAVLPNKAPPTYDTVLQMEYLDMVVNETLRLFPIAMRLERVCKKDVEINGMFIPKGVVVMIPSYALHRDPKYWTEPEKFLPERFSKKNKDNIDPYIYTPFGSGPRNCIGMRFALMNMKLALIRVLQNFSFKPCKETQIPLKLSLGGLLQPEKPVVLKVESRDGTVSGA
Cytochrome P450 2D6, sequence (P10635 whole entry): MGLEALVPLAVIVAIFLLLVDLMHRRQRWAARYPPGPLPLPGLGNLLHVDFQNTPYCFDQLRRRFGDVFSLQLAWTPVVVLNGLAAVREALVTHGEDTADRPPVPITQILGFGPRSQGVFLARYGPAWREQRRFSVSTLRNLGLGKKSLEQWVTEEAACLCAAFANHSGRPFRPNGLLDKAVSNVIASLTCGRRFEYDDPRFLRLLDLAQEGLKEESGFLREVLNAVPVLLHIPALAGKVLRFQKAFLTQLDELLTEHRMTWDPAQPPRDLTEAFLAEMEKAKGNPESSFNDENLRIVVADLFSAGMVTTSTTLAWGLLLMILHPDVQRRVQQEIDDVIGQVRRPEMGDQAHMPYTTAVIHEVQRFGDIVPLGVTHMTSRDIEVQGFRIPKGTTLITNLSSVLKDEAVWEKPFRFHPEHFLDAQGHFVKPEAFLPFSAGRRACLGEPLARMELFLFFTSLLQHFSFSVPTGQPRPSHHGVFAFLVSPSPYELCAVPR
Cytochrome P450 2C9, sequence (P11712 whole entry): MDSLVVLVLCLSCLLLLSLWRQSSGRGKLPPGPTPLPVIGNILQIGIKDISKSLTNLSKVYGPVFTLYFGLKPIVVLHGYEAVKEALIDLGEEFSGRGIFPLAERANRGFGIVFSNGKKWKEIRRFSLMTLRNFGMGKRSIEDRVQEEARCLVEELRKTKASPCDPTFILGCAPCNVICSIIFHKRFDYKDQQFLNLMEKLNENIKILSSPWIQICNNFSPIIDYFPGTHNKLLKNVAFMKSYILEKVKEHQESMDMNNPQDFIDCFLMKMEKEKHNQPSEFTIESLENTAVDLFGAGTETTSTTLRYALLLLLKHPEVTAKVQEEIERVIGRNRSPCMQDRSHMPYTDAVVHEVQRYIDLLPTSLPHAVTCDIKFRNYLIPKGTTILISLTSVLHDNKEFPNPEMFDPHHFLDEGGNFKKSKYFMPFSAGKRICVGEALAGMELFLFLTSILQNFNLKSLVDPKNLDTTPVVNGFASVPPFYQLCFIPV

For `COCCCc1ccc2oc(-c3ccc(OC)c(OC)c3)cc2c1`, the Cmax [1] was 969 ng/mL, the Kp at 6 h [2] was 1.2 and the AUC(0-t) [3] was 1300 ng·h/mL. The AUC(0-inf) [4] was 283 ng·h/mL, the bioavailability [5] was 79.1% and the Activity (Mus musculus [6]) was “Dose-dependent effect”. For the same compound, the Activity [7] was “Active”, the Vdss (Canis familiaris) was 2.7 L/kg and the C0 [8] was 4870 ng/mL. The t1/2 [9] was 12.9 h, the Activity (HT-22 [10]) was “Non-Toxic” and the AUC(0-inf) [11] was 10500 ng·h/mL. For the same compound, the bioavailability [12] was 70%, the IC50 (Cytochrome P450 3A4) was over 50 µM and the Activity [13] was 40%. The half-life [14] was 1.4 h, the Kp at 0.333 h [15] was 1.2 and the Tmax [16] was 0.7 h. For the same compound, the Activity (Mus musculus [17]) was 71.22%, the bioavailability [18] was 51% and the clearance [19] was 33 mL/min/kg. For the same compound, the AUC [20] was 4200 ng·h/mL, the Tmax [21] was 0.7 h and the Cmax [22] was 944 ng/mL. For the same compound, the Activity (HT-22 [23]) was “Dose-dependent effect”, the Activity (Mus musculus [24]) was “Non-Toxic” and the Cmax [25] was 421 ng/mL. The Vdss (Rhesus monkey) was 3.8 L/kg, the Activity (Mus musculus [26]) was 63.73% and the Activity (Mus musculus [27]) was “Dose-dependent effect”. The bioavailability [28] was 21.4%, the AUC(0-inf) [29] was 2290 ng·h/mL and the half-life [30] was 1.4 h. It also gave an IC50 (Cytochrome P450 2C9) of over 50 µM, an IC50 (Cytochrome P450 2D6) of over 50 µM and an IC50 (Cytochrome P450 2C19) of over 50 µM.
